The values below come from article PMC6072051 (MedChemComm, 2017).

pIC50: −log10 of the molar value.

In assay [1] the target is T1, M. tuberculosis ICL1 (Mycobacterium tuberculosis, UniProt P9WKK7).
T1 sequence (P9WKK7 1-428): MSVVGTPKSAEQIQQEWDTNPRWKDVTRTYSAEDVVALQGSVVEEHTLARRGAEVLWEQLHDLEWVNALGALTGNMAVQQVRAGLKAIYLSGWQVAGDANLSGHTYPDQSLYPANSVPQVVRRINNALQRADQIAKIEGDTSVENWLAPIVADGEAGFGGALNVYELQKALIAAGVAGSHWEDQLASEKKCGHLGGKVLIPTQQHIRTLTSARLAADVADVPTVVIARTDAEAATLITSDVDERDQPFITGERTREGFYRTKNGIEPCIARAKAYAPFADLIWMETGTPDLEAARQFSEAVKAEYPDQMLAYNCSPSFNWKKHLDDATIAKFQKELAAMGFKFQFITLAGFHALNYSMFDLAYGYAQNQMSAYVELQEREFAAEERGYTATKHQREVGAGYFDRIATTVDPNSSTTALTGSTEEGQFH
Briefly: 1H NMR assay of ICL1-catalysed turnover of DL-isocitrate. The format is biochemical. To be noted: for single concentration inhibition of ICL1: 100 μM inhibitor, 190 nM ICL1, 1 mM DL-isocitrate, 5 mM MgCl2. The gist of the method:
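Recombinant ICL1 from E. coli BL21(DE3), purified by His-trap and gel filtration. Reactions in 50 mM Tris-D11 pH 7.5, 90% H2O/10% D2O at 300 K. 1H spectra with excitation-sculpting water suppression every ~1.3 min track the isocitrate decrease and the succinate singlet at 2.3 ppm. Initial rates from 15–20 min; inhibitors at varied concentrations; triplicates; IC50 by 3-parameter sigmoid fit.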

A further assay relates to ICL1. To be noted: DL-isocitrate as substrate, LDH assay; cited from earlier work.
Assay [2] has as its target T1, M. tuberculosis ICL1. Description: 1H NMR ICL1 enzyme kinetics. As to conditions: methylisocitrate as substrate, 190 nM ICL1, 5 mM MgCl2. Type of assay: biochemical.

Regarding `COC(=O)C=CC(=O)c1ccc(OC)cc1` [Methyl-4-(4-methoxyphenyl)-4-oxobut-2-enoate, reference compound], the “single concentration inhibition of ICL1” value on M. tuberculosis ICL1 [1] is given as “weakest of the four tested”. On to `O=C(O)CC(C(=O)O)C(O)C(=O)O` (racemic) [DL-isocitrate, DL-Isocitrate], for which, in the assay on ICL1, the Km was 190 µM and the kcat is given as 5.24 s^–1. `C[C@](CC(=O)O)(C(=O)O)[C@H](O)C(=O)O` [methylisocitrate]: at M. tuberculosis ICL1 [2], the “substrate concentration above which substrate inhibition was observed” value is reported as “exceeded 1 mM”.

As for `CCOC(=O)c1cc2cc(CC(=O)c3ccc(O)cc3O)ccc2o1` [Compound 38], at M. tuberculosis ICL1 [1], the pIC50 is less than 4.00 and the “single concentration inhibition of ICL1” value was “significantly inhibited ICL1”. As to `O=C(O)CC[N+](=O)[O-]` [3-Nitropropionate, reference compound], the “single concentration inhibition of ICL1” value on M. tuberculosis ICL1 [1] is “most potent inhibitor”. On to `CCOC(=O)c1ccc(CC(=O)c2oc3cc(O)ccc3c2C)o1` [Compound 29], for which, at M. tuberculosis ICL1 [1], the negative logarithm of the IC50 (pIC50) was less than 4.00 and the “single concentration inhibition of ICL1” value is “significantly inhibited ICL1”.

By Km is commonly meant the substrate concentration at which the rate is half of its maximum. As usually defined, the pIC50 is the IC50 on a negative log10 scale, so that one unit is a factor of ten.
